Data from PMC11443182 (Science signaling, 2024).
“Also recorded” adds a separate entry of the source.

Columns and labels:
[1] = tested on: WT and mutant AT1Rs (p-ERK/t-ERK) in GqKO cells; assay: ERK phosphorylation Western blot, HEK293 GqKO cells, WT and mutant AT1Rs; type: cell-based, human; settings: for ERK activation in GqKO cells: HEK293 GqKO cells vs WT cells, AngII 1 μM, TRV023 10 μM, Telm 10 μM
Outline: (§1)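 Receptor constructs (plasmid amounts adjusted to equalise receptor expression by radioligand binding) transfected with lipofectamine 2000 into cells grown in MEM with 10% FBS. […] RIPA lysis with protease/phosphatase inhibitors, 1 h at 4°C. SDS-PAGE/PVDF; phospho-ERK1/2 (1:1000) normalised to total ERK1/2 (1:2000).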

WT AT1R [2] = assay: Intramolecular FlAsH BRET; type: cell-based, human; settings: HEK293 cells, AngII 1 μM, TRV023 10 μM, 10 min, N=4
Outline: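 HEK293 cells were Fugene HD-cotransfected with 1.5 µg AT1R and 0.1 µg of each rLuc–β-arrestin2–FlAsH construct. At 48 h cells in HBSS were labeled with 2.5 µM TC-FlAsH (or mock) for 30 min at RT, washed in BAL buffer and plated at 100,000/well. […] Six readings were taken (440–480 / 525–585 nm). Net BRET was calculated after mock-label and vehicle subtraction; N=4.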

[3] = tested on: AT1R-PROX mutant (nuclear ERK activity); assay: Nuclear ERK BRET; type: cell-based, human; settings: HEK293T cells; AngII 1 μM; 5 min; vs WT receptor
Outline: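 WT or mutant AT1R (DNA adjusted for expression) PEI-co-transfected with 50 ng nuclear-localised EKAR biosensor with a NanoLuciferase donor. After 24 h, replated at 50,000/well in starvation MEM with 0.5% FBS, ± PTX 200 ng/mL. […] Read at 37°C, 530/480 nm; net BRET = ligand minus vehicle.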

[4] = tested on: WT and mutant AT1Rs (nuclear ERK activity); assay: Nuclear ERK BRET; type: cell-based, human
WT AT1R [5] = assay: β-arrestin recruitment BRET assay, WT AT1R; type: cell-based, human; settings: HEK293 cells; WT AT1R-RLuc8, β-arrestin2-eGFP; 10 min, 37 °C; N=5
[6] = tested on: AT1R mutants (Ca2+ response); assay: FLIPR Ca2+ assay, AT1R mutants; type: cell-based, human; settings: HEK293T cells; AngII serial doses, 37 °C; AUC; n=5
Outline: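 HEK293T cells (500,000/well) were transfected 24 h after seeding with WT, or adjusted amounts of PROX or MID AT1R giving equal expression. Next day they were replated at 50,000/well overnight and loaded with Calcium 6 dye 2 h at 37 °C.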

WT AT1R (p-ERK/t-ERK) = assay: ERK phosphorylation Western blot, HEK293 cells, WT AT1R; type: cell-based, human; settings: AngII 1 μM, TRV023 10 μM, 10 min, N=8-9
Outline: as §1

AT1R mutants (Gq) = assay: G protein activation TRUPATH BRET assay; type: cell-based, human; settings: AngII concentration response; any of the AT1R mutants
AT1R / β-arrestin = settings: receptor "pre-phosphorylated"; AngII vs TRV023; cited from earlier work
[7] = tested on: AT1R C-terminal tail mutants (PROX, MID, DIST, NULL); assay: Intramolecular FlAsH BRET; type: cell-based, human; settings: HEK293 cells, 10 min, N=4
[8] = tested on: FLAG-tagged human WT AT1R; type: cell-based; settings: AngII 1 μM, TRV023 10 μM, 10 min, N=5
Outline: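 Expi293F cells with inducible N-terminal FLAG-human AT1R (~2.5×10^6 density) were induced 30–36 h with doxycycline 4 µg/mL plus 5 mM butyrate, with expression checked by radioligand binding. […] Receptor was solubilized in MNG/CHS buffer with 1 µM losartan and PhosSTOP, purified on M1 anti-FLAG (EDTA/FLAG-peptide elution), TCA-precipitated, then reduced (TCEP) and alkylated (iodoacetamide) in 8 M urea/EPPS pH 8.5.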

AT1R WT / GRK2 = assay: GRK2 recruitment BRET assay, WT AT1R; type: cell-based, human; settings: GRKΔ4 cells; AngII 1 μM, TRV023 10 μM; 5 min
Outline: (§2)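 GRK2/3/5/6-null HEK293 cells were PEI-transfected with WT or mutant AT1R-Rluc8 (DNA adjusted to match expression) plus 1 µg C-terminally YFP-tagged GRK2. After 24 h they were plated at 50,000/well in 2% FBS starvation MEM. […] Plates were read at 37 °C (530/480 nm), and net BRET was taken as ligand minus vehicle.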

AT1R mutants / GRK2 = assay: GRK2 recruitment BRET assay, AT1R mutants; type: cell-based, human; settings: GRKΔ4 cells; AngII 1 μM, TRV023 10 μM; 5 min
Outline: as §2

[9] = tested on: AT1R C-terminal tail mutants (p-ERK/t-ERK); assay: ERK phosphorylation Western blot, HEK293 cells, AT1R mutants; type: cell-based, human; settings: 10 min, N=8-9
Outline: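 HEK293 cells in 6-well plates were lipofectamine 2000-transfected with WT or mutant AT1R, with DNA adjusted to matched expression. Medium was refreshed on day 1. […] RIPA lysates with protease/phosphatase inhibitors were run on SDS-PAGE/PVDF and probed for phospho-ERK1/2 (1:1000) versus total ERK1/2 (1:2000) overnight at 4 °C.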

AT1R mutants / GRK3 = assay: GRK3 recruitment BRET assay, AT1R mutants; type: cell-based, human; settings: GRKΔ4 cells; AngII 1 μM, TRV023 10 μM; 5 min
Outline: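 HEK293 cells lacking GRK2/3/5/6 PEI-transfected with WT or mutant AT1R-Rluc8 (DNA adjusted to equalise expression) and 1 µg GRK3-YFP (C-terminal tag). Replated after 24 h at 50,000/well in starvation MEM with 2% FBS. […] Read at 37°C, 530/480 nm; net BRET = ligand minus vehicle.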

[10] = tested on: AT1R C-terminal tail mutants (PROX, MID, DIST, NULL); assay: β-arrestin1 endocytosis BRET assay, AT1R mutants; type: cell-based, human; settings: HEK293 cells; β-arrestin1-RlucII/FYVE; 25 min 37 °C; N=4
Outline: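 HEK293 cells coexpressing WT or mutant AT1R, β-arrestin1-RlucII and endosomal FYVE-eGFP were reseeded next day on poly-L-ornithine plates (~25,000/well). […] Coelenterazine 400a (5 µM final) was added 2 min before reading (410/80 and 515/30 nm). Results are given as fold of untreated BRET; N=4.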

AT1R / GRKs = settings: cited from earlier work
[11] = tested on: AT1R C-terminal tail mutants (PROX, MID, DIST, NULL); assay: β-arrestin recruitment BRET assay, AT1R C-terminal tail mutants; type: cell-based, human; settings: HEK293 cells, 10 min, 37 °C, N=5
[12] = tested on: AT1R C-terminal tail mutants (PROX, MID, DIST, NULL); assay: DiscoverX active endocytosis assay; type: cell-based, human; settings: U2OS cells; β-arrestin2-EA; 3 h 37 °C; chemiluminescence; N=3
Outline: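 U2OS cells stably expressing β-arrestin2-EA and endosome-localized PK were transfected with WT or mutant AT1R, replated next day at 35,000 cells/well, and treated with ligands 3 h at 37 °C two days post-transfection. PathHunter detection reagents were added with 1 h RT incubation, then β-gal complementation chemiluminescence was read. Results are expressed as fold of untreated cells.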

Question: For `CCCc1nc2c(C)cc(-c3nc4ccccc4n3C)cc2n1Cc1ccc(-c2ccccc2C(=O)O)cc1` [Telm, telmisartan], which “ERK activation in GqKO cells” value ([1]; 10 min, N=7-8) is on record?
Answer: did not induce ERK activation

Question: With “angiotensin II (DRVYIHPF; Angiotensin-2; UniProt P01019 25-32, looked up) [AngII]” as the molecule, how does the “β-arrestin2 conformation, six FlAsH sensor profile” value (WT AT1R [2]) read?
Answer: distinct β-arrestin conformations

Question: And the “FlAsH4 BRET signal” value (WT AT1R [2]; Telm 10 μM)?
Answer: significant decrease in BRET compared to the shape profile induced by Telm

Question: And the “nuclear ERK response, PROX mutant” value [3]?
Answer: significantly impaired ERK response compared to WT receptor

Question: And the “nuclear ERK activation” value ([4]; HEK293T cells, AT1R WT and all AT1R mutants, AngII 1 μM, 5 min, net BRET)?
Answer: increase in ERK activation

Question: And the “β-arrestin recruitment (net BRET)” value (WT AT1R [5])?
Answer: robust β-arrestin recruitment

Question: What about the “EC50 of Ca2+ response” value [6] of the same molecule?
Answer: no difference in EC50

Question: What about the “maximal Ca2+ response, AT1R-PROX” value [6] of the same molecule?
Answer: reduced maximal Ca^2+ response

Question: What about the “ERK phosphorylation (p-ERK/t-ERK)” value (WT AT1R (p-ERK/t-ERK)) of the same molecule?
Answer: significant increase in ERK phosphorylation

Question: What about the “EC50 of G protein activation, AT1R mutants” value (AT1R mutants (Gq)) of the same molecule?
Answer: No difference in EC50

Question: What about the “allosteric interaction with β-arrestin” value (AT1R / β-arrestin) of the same molecule?
Answer: somewhat stronger allosteric interaction with β-arrestin than does TRV023

Question: What about the “β-arrestin2 FlAsH profile, AT1R-DIST” value [7] of the same molecule?
Answer: more comparable to that of the WT AT1R

Question: What about the “phosphorylation in DIST region” value ([8]; DIST region) of the same molecule?
Answer: comparable amounts of phosphorylation in the DIST region

Question: And the “phosphorylation in PROX region” value ([8]; PROX: Ser326, Ser328, Ser331, Thr332)?
Answer: The magnitude of increase was greatest in the proximal region of the tail; also recorded: the greatest increase in receptor phosphorylation occurred in the PROX region

Question: And the “GRK2 recruitment, AT1R WT” value (AT1R WT / GRK2)?
Answer: robust recruitment

Question: What about the “GRK2 recruitment, DIST mutant” value (AT1R mutants / GRK2) of the same molecule?
Answer: significantly impaired

Question: And the “GRK2 recruitment, MID mutant” value (AT1R mutants / GRK2)?
Answer: significantly impaired

Question: And the “GRK2 recruitment, PROX mutant” value (AT1R mutants / GRK2)?
Answer: robust recruitment

Question: And the “ERK activation in GqKO cells” value ([1]; 10 min, N=7-8)?
Answer: substantially lower in GqKO cells compared to WT cells

Question: And the “ERK activation in GqKO cells, PROX mutant” value ([1]; HEK293 GqKO cells, AT1R-PROX, 10 min, N=7-8)?
Answer: most impairment relative to WT cells; also recorded: more substantially diminished in cells lacking Gq

Question: And the “ERK phosphorylation, AT1R-MID” value ([9]; AT1R-MID vs WT AT1R)?
Answer: somewhat higher activation of ERK phosphorylation

Question: And the “ERK phosphorylation, all phosphorylation-deficient mutants” value ([9]; AngII 1 μM, TRV023 10 μM)?
Answer: largely similar to that of the WT AT1R

Question: What about the “GRK3 recruitment, MID mutant” value (AT1R mutants / GRK3) of the same molecule?
Answer: impaired in response to TRV023, but not AngII

Question: And the “AT1R internalization: requirement of DIST phosphorylation” value [10]?
Answer: largely dispensable

Question: What about the GRK recruitment (AT1R / GRKs) of the same molecule?
Answer: recruits GRK2/3 and GRK5/6

Question: And the “β-arrestin recruitment (net BRET), AT1R-DIST” value ([11]; AT1R-DIST mutant)?
Answer: robust β-arrestin recruitment

Question: What about the “reduction of β-arrestin recruitment, MID sites mutated” value ([11]; AT1R-MID mutant) of the same molecule?
Answer: 50%

Question: And the “reduction of β-arrestin recruitment, PROX sites mutated” value ([11]; AT1R-PROX mutant)?
Answer: 50%

Question: What about the “AT1R internalization: requirement of DIST phosphorylation” value [12] of the same molecule?
Answer: largely dispensable

Question: What about the “AT1R internalization: requirement of PROX and MID phosphorylation” value [12] of the same molecule?
Answer: required for AT1R internalization

Question: For pertussis toxin [PTX], which “PTX block of AngII-stimulated nuclear ERK” value ([4]; PTX 200 ng/mL pretreatment, stimulated by AngII, WT and mutant receptors) is on record?
Answer: about 50%

Question: And the “PTX block of TRV023-stimulated nuclear ERK” value ([4]; PTX 200 ng/mL pretreatment, stimulated by TRV023, WT and mutant receptors)?
Answer: about 50%

Question: And the “inhibition of AngII-induced ERK activation by PTX” value ([1]; GqKO cells, PTX pretreatment before AngII, WT and mutant AT1Rs)?
Answer: largely blocked AngII-induced ERK activation
